GPR7 antagonist: human neuropeptides B/W receptor 1 antagonism. P48145. GPR7-expressing cells, fluorescence antagonist assay. inhibition, % at 4.4 µM. 290,000 compounds, 1.1% hits; in the data active = inhibition above about 16%, passing the limit was not always enough;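 note: cells stimulated with the agonist NPW; 0% = agonist with vehicle and 100% = vehicle without agonist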
GalR3 antag: antagonists of human GalR3 | 360,000 compounds, 0.44% hits | HEK293 GalR3-CNG cAMP membrane potential fluorescence; galR3 body fused to GalR1 C-terminus | AID 651719 | inhibition, % at 3 µM;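 active = inhibition above the screen-wide average plus 3 SD, cut at about 13% in these data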;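 note: forskolin and galanin both at EC90 stimulate the cells; cAMP rise reported by CNG channel membrane potential dye signal; 0% = forskolin plus galanin with DMSO and 100% = forskolin alone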
Target sequence (O60755 1-299 limits assumed): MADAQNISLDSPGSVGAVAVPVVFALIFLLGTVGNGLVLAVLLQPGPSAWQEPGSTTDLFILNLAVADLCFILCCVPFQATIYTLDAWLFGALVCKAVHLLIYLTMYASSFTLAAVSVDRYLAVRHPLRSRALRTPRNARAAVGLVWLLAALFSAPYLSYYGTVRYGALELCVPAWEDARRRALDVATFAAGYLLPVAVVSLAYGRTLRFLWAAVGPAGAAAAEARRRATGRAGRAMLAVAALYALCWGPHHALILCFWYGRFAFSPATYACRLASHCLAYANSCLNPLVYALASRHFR
CHO parental Ca: counter-screen for OX1R antagonists: effect in parental CHO cells | parental CHO-K1, ATP-induced calcium, Fluo-8 fluorescence | inhibition, % at 5.6 µM | 330,000 compounds, 0.63% hits | AID 463079;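 active = inhibition above that plate's mean sample inhibition plus 3 SD, cut at about 26% in these data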;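 note: 0% = ATP-challenged DMSO wells and 100% = DMSO wells without ATP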
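Material – parental CHO cells · Reagent – ATP stimulus · Compound – single nominal dose of 5.6 µM per compound · Detection – Fluo-8 fluorescence · Read-out basis – percent inhibition of calcium signal · Controls – ATP-challenged DMSO wells low, unchallenged DMSO wells high · Repeats – no replicates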
OX1R antag-1: OX1R (human) antagonism | O43613 | OX1R-expressing cells, FRET antagonist read-out | inhibition, % at 6.6 µM | 330,000 compounds, 1.8% hits; in the data active = inhibition mostly above about 38%, no sharp cut-off; inactive = mostly below about 40%;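 note: 0% = agonist challenge alone and 100% = reference antagonist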
OX1R antag-2: blocks the human orexin 1 receptor; CHO/OX1R cells, Fluo-8 calcium fluorescence, orexin A; 330,000 compounds, 0.43% hits; AID 434989; inhibition, % at 5 µM;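 active = inhibition above its plate's threshold, mean inhibition of all tested compounds on the plate plus 3 SD, cut at about 37% in these data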;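 note: 0% = orexin A challenge wells and 100% = SB-334867-A antagonist wells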
* = called active by the depositor; / = no result shown. Rows were chosen to be rich in hits. Some 3.1% of all compounds tested hit in one or more screens of this group.

SMILES	GPR7 antagonist	GalR3 antag	CHO parental Ca	OX1R antag-1	OX1R antag-2
C/C(=N/NC(=O)c1nnn(-c2nonc2N)c1COc1ccccc1)c1ccccc1	3	-7	-9	9	0
CC[C@H](NC(=O)[C@@H](Cc1ccccc1)NC(=O)[C@H]1O[C@@H](n2cnc3c(=O)[nH]c(N)nc32)[C@H](O)[C@@H]1O)c1ccccc1	/	-6	/	/	/
COc1ccc(C(=O)Nc2ccccc2C(=O)NC(Cc2c[nH]c3ccccc23)C(=O)O)cc1 (centres undefined)	-12	5	-2	68*	21
CCC(C)Sc1cc(-c2nc3ccc(C)cn3c2NCc2ccccc2)ccc1OC (centres undefined)	/	-4	97*	54	73*
CC1C=CCC2C(=O)N(c3ccc(OC(=O)c4ccco4)cc3)C(=O)C12 (centres undefined)	19*	-3	-4	19	-10
O=S(=O)(c1ccc(N2CCCC2)cc1)C(F)(F)F	-4	-5	40*	30	-8
FC(F)(F)c1ccncc1-c1nnnn1-c1ccc(Cl)cc1	13	-1	-8	14	-4
CCc1noc(C)c1C(=O)Nc1nc(-c2cccs2)cs1	/	4	-28	51*	-24
COc1cc(CNC(=O)c2cc(-c3cc(F)ccc3OCC3CCCO3)n[nH]2)cc(OC)c1 (centres undefined)	/	-3	/	/	/
Cc1ccccc1NS(=O)(=O)c1cc(C(=O)N2CCCC2)ccc1C	-8	0	2	3	-15
C=CCN1[C@@H](C)[C@H](c2ccccc2)Oc2cccc(N3CCCC3)c2S1(=O)=O	/	-1	/	/	/
On1c(-c2ccccc2)nc2ccccc21	2	9	-3	35	-9
COc1ccc(CNC(=O)CSc2ncn[nH]2)cc1	0	0	10	15	-13
Cc1nc(C(=O)Nc2ccc(F)cc2)nn1-c1ccc([N+](=O)[O-])cc1	4	-4	-8	55*	-12
CC(C)n1c(CN(C)Cc2ccccc2)nc2c1c(=O)n(C)c(=O)n2C	28	-8	69*	54*	16
O=C(CNC(=O)c1ccccc1)NCC(=O)OCC(=O)c1ccc([N+](=O)[O-])cc1	-1	0	-4	54*	-5
COc1ccc2cc3cc(C(=O)N4CCN(C5CCCCC5)CC4)oc3nc2c1	-7	/	-4	15	-9
O=C(O)[C@H]1CCCC[C@H]1C(=O)Nc1ccc(S(=O)(=O)N2CCOCC2)cc1	-12	-8	-5	21	-10
CC(C)c1cc(C(=O)Nc2cc(Br)ccc2O)no1	3	-7	30*	23	16
COc1ccc2nc(-c3ccco3)c(-c3ccco3)nc2c1	3	-8	-12	29	-14
Cc1ccc(S(=O)(=O)N2Cc3ccccc3CC2C(=O)Nc2ccc3c(c2)OCO3)cc1 (centres undefined)	0	-5	-12	20	-14
CC(C)Cn1c(N)c(C(=O)COC(=O)CCc2nc3ccccc3s2)c(=O)n(C)c1=O	21	-3	34*	35	40
COc1ccccc1NC(=O)COC(=O)c1cc(C)nc2ccccc12	/	-1	-24	43*	20
COc1cc(/C=C/c2ccc3cccc(O)c3n2)c(Br)cc1O	-8	-8	45*	7	19
COC(=O)C1=C(C)N(C)C(=NCc2ccc(C(F)(F)F)cc2)NC1c1cccc(Cl)c1 (centres undefined)	/	-5	/	/	/
SMILES	GPR7 antagonist	GalR3 antag	CHO parental Ca	OX1R antag-1	OX1R antag-2
COc1ccc2nc(/N=C\N(C)C)sc2c1	-7	-1	-5	24	-11
Cc1csc(=O)n1CC(=O)OCC(=O)NNC(=O)c1ccc([N+](=O)[O-])cc1	/	-2	0	76*	-1
CCN(CC)c1ccc(/C=C(/C#N)c2nc3ccccc3[nH]2)c(OC(C)C)c1	6	-7	66*	39*	116*
O=C(Nc1cccc(C(F)(F)F)c1)c1scc2c1OCCO2	-6	3	43*	15	-7
O=C(COC(=O)Cc1ccc(Cl)c(Cl)c1)NCCc1ccccc1	/	0	/	/	/
O=C(Nc1nccs1)C1CCCN(S(=O)(=O)c2cccc3cccnc23)C1 (centres undefined)	-16	1	-7	43*	-23
O=c1c(O)c(-c2cccs2)oc2ccc(Cl)cc12	24*	-8	71*	22	92*
COc1ccccc1N(CC(=O)N/N=C/c1c(O)ccc2ccccc12)S(C)(=O)=O	1	-3	-11	69*	-11
C[C@@H]1CN([C@H](C)CO)S(=O)(=O)c2ccc(-c3ccc(C#N)cc3)cc2O[C@H]1CN(C)C(=O)Nc1cc(F)ccc1F	/	-8	/	/	/
CCOC(=O)c1c(NC(=O)CSc2nnc(C)s2)sc2c1CCCCC2	5	-6	52*	15	54*

Assay outcomes: PubChem, The Scripps Research Institute Molecular Screening Center
